ChEMBL document CHEMBL1133676, “Synthesis and hypolipidemic and antiplatelet activities of alpha-asarone isomers in humans (in vitro), mice (in vivo), and rats (in vivo)” (2000)

Key:
Format in all cases: functional
[1] = tested on: Mus musculus; assay: Effect on acute pulmonary thromboembolism in mice at 100 mg/kg
Method in brief: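 Male Swiss mice (29.4 ± 2.6 g) received a single ip dose 1 h before a rapid tail-vein injection of collagen (25 μg/mouse) plus epinephrine (27 μg/mouse) in 0.154 M NaCl. Asarones were given in miglyol 812, and ketorolac in DMSO/Sörensen phosphate buffer pH 7.0, at 0.1 mL/10 g. Death or paralysis was scored within 10 min and reported as % protected versus vehicle controls; χ² test.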

[2] = tested on: Mus musculus; assay: Effect on acute pulmonary thromboembolism in mice at 100 mg/kg expressed as no. of killed or paralyzed to no. of tested observed after 10 min
Method in brief: (§1)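 Male Swiss mice (29.4 ± 2.6 g) were given a single ip dose 1 h before a rapid tail-vein injection of collagen (25 μg/mouse) plus epinephrine (27 μg/mouse) in 0.154 M NaCl. Vehicles were miglyol 812 for asarones, or DMSO with Sörensen phosphate buffer pH 7.0 for ketorolac, at 0.1 mL/10 g. Death or paralysis was scored within 10 min; controls received vehicle only; χ² test.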

[3] = organism: Homo sapiens; assay: In vitro inhibition of human platelet aggregation induced by 10 uM ADP after incubation at 300 uM
Method in brief: (§2)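 Born turbidimetric assay in citrated platelet-rich plasma from healthy male volunteers, with platelet-poor plasma set as 100% transmission. Agents in 95% ethanol were preincubated with PRP for 2 min at 37 °C, stirred at 1000 rpm.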

[4] = organism: Homo sapiens; assay: In vitro inhibition of human platelet aggregation induced by 10 uM ADP after incubation at 150 uM; method in brief: as §2
[5] = organism: Homo sapiens; assay: In vitro inhibition of human platelet aggregation induced by 10 uM ADP after incubation at 100 uM; method in brief: as §2
[6] = organism: Homo sapiens; assay: In vitro inhibition of human platelet aggregation induced by 10 uM ADP after incubation at 250 uM; method in brief: as §2
[7] = organism: Homo sapiens; assay: In vitro inhibition of human platelet aggregation induced by 10 uM ADP after incubation at 200 uM; method in brief: as §2
[8] = tested on: Rattus norvegicus; assay: HDL (high density lipoproteins) cholesterol level in Wistar male rats at a dose of 80 mg/kg
Method in brief: (§3)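 Agents in oil (5 mL/kg) were given once daily by gastric intubation. Doses were 80 mg/kg for test agents and 150 mg/kg for the positive control; chow-fed and vehicle-oil groups served as controls. After a 16 h fast and ether anesthesia, ocular-puncture blood was drawn. Serum lipids were measured by kit spectrophotometry; Student's t-test, n = 9–10.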

[9] = tested on: Rattus norvegicus; assay: Triglyceride level in Wistar male rats administered at a dose of 80 mg/kg; method in brief: as §3
[10] = tested on: Rattus norvegicus; assay: Total cholesterol level in Wistar male rats administered at a dose of 80 mg/kg; method in brief: as §3
[11] = tested on: Rattus norvegicus; assay: LDL (low density lipoproteins) cholesterol level in Wistar male rats at a dose of 80 mg/kg
Method in brief: (§4)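 Compounds in oil (5 mL/kg) were given by gastric intubation once daily, at 80 mg/kg or 150 mg/kg for clofibrate. Rats were then fasted 16 h […], and serum lipids were measured spectrophotometrically with kits; Student's t-test.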

[12] = tested on: Rattus norvegicus; assay: Total cholesterol level in Wistar male rats at a dose of 80 mg/kg; method in brief: as §4
[13] = tested on: Rattus norvegicus; assay: Triglyceride level in Wistar male rats at a dose of 80 mg/kg; method in brief: as §4
[14] = tested on: Mus musculus; assay: Effect on acute pulmonary thromboembolism in mice at 25 mg/kg
[15] = tested on: Mus musculus; assay: Effect on acute pulmonary thromboembolism in mice at 25 mg/kg expressed as no. of killed or paralyzed to no. of tested observed after 10 min
[16] = organism: Rattus norvegicus; assay: LDL (low density lipoproteins) cholesterol level in Wistar male rats; method in brief: as §4
[17] = organism: Rattus norvegicus; assay: Triglyceride level in Wistar male rats; method in brief: as §3
[18] = organism: Rattus norvegicus; assay: HDL (high density lipoproteins) cholesterol level in Wistar male rats; method in brief: as §3
[19] = organism: Rattus norvegicus; assay: Cholesterol level in Wistar male rats; method in brief: as §3
[20] = tested on: Rattus norvegicus; assay: Total cholesterol level in Wistar male rats at a dose of 150 mg/kg; method in brief: as §3
[21] = tested on: Rattus norvegicus; assay: LDL (low density lipoproteins) cholesterol level in Wistar male rats at 150 mg/kg; method in brief: as §4
[22] = tested on: Rattus norvegicus; assay: HDL (high density lipoproteins) cholesterol level in Wistar male rats at 150 mg/kg; method in brief: as §3
[23] = tested on: Rattus norvegicus; assay: Triglyceride level in Wistar male rats at a dose of 150 mg/kg; method in brief: as §3
[24] = tested on: Mus musculus; assay: Effect on acute pulmonary thromboembolism in mice at 50 mg/kg; method in brief: as §1
[25] = tested on: Mus musculus; assay: Effect on acute pulmonary thromboembolism in mice at 50 mg/kg expressed as no. of killed or paralyzed to no. of tested observed after 10 min; method in brief: as §1

| Structure (SMILES) | Protected [1] [%] | No. of killed or paralyzed [2] | HDL cholesterol [8] [mg/dL] | Triglyceride level [9] [mg/dL] | Total cholesterol [10] [mg/dL] | LDL cholesterol [11] [mg/dL] | further results |
| --- | --- | --- | --- | --- | --- | --- | --- |
| C/C=C/c1ccc(OC)c(OC)c1OC | 0 | 14 |  |  |  |  |  |
| C/C=C/c1c(OC)cc(OC)cc1OC | 25 | 30 |  |  |  |  | Inhibition [3]: 17.5%; Inhibition [4]: 19%; Inhibition [5]: 15.9%; Inhibition [6]: 7.5%; Inhibition [7]: 31% |
| C/C=C/c1cc(OC)cc(OC)c1OC | 52 | 12 |  |  |  |  | Inhibition [3]: 38.3%; Inhibition [4]: 25.4%; Inhibition [5]: 13%; Inhibition [6]: 38.3%; Inhibition [7]: 35.4% |
| C/C=C/c1cc(OC)c(OC)c(OC)c1 | 19 | 17 |  |  |  |  |  |
| C/C=C/c1ccc(OC)c(OC)c1OC.CC(C)CCC[C@@H](C)[C@H]1CC[C@H]2[C@@H]3CC=C4C[C@@H](O)CC[C@]4(C)[C@H]3CC[C@]12C |  |  | 42.8 | 125 | 96.6 | 30.1 |  |
| C/C=C/c1cc(OC)cc(OC)c1OC.CC(C)CCC[C@@H](C)[C@H]1CC[C@H]2[C@@H]3CC=C4C[C@@H](O)CC[C@]4(C)[C@H]3CC[C@]12C |  |  | 39.2 | 140 | 97.9 | 35.8 |  |
| C/C=C/c1cc(OC)c(OC)c(OC)c1.CC(C)CCC[C@@H](C)[C@H]1CC[C@H]2[C@@H]3CC=C4C[C@@H](O)CC[C@]4(C)[C@H]3CC[C@]12C |  |  | 45.3 | 136 | 93.4 | 19.8 |  |
| C/C=C/c1c(OC)cc(OC)cc1OC.CC(C)CCC[C@@H](C)[C@H]1CC[C@H]2[C@@H]3CC=C4C[C@@H](O)CC[C@]4(C)[C@H]3CC[C@]12C |  |  | 37.9 | 116 | 98.1 | 36.9 |  |
| C/C=C/c1c(OC)ccc(OC)c1OC.CC(C)CCC[C@@H](C)[C@H]1CC[C@H]2[C@@H]3CC=C4C[C@@H](O)CC[C@]4(C)[C@H]3CC[C@]12C |  |  | 30.2 | 162 | 115 | 48.2 |  |
| C/C=C/c1cc(OC)c(OC)cc1OC.CC(C)CCC[C@@H](C)[C@H]1CC[C@H]2[C@@H]3CC=C4C[C@@H](O)CC[C@]4(C)[C@H]3CC[C@]12C [ALPHAASARONE AND CHOLESTEROL] |  |  | 45.5 |  |  | 24.4 | Total cholesterol [12]: 113.6 mg/kg; Triglyceride level [13]: 219.3 |
| CC(=O)Oc1ccccc1C(=O)O [ASPIRIN] |  |  |  |  |  |  | Protected [14]: 45%; No. of killed or paralyzed [15]: 28; Inhibition [4]: 37.1%; Inhibition [5]: 31.2%; Inhibition [6]: 56.4%; Inhibition [7]: 48.5% |
| CC(C)CCC[C@@H](C)[C@H]1CC[C@H]2[C@@H]3CC=C4C[C@@H](O)CC[C@]4(C)[C@H]3CC[C@]12C [CHOLESTEROL] |  |  |  |  |  |  | LDL cholesterol [16]: 43.2 mg/dL; Triglyceride level [17]: 125 mg/dL; HDL cholesterol [18]: 29 mg/dL; Total cholesterol [19]: 111 mg/dL |
| CC(C)CCC[C@@H](C)[C@H]1CC[C@H]2[C@@H]3CC=C4C[C@@H](O)CC[C@]4(C)[C@H]3CC[C@]12C.CCOC(=O)C(C)(C)Oc1ccc(Cl)cc1 [CLOFIBRATE + CHOLESTEROL] |  |  |  |  |  |  | Total cholesterol [20]: 85.8 mg/dL; LDL cholesterol [21]: 46.1 mg/dL; HDL cholesterol [22]: 22.1 mg/dL; Triglyceride level [23]: 91.6 mg/dL |
| O=C(c1ccccc1)c1ccc2n1CCC2C(=O)O (configuration not stated) [KETOROLAC] | 33 | 16 |  |  |  |  |  |
| C/C=C/c1cc(OC)c(OC)cc1OC [TRANS-ASARONE] | 44 | 10 |  |  |  |  | Protected [24]: 0%; Inhibition [3]: 47%; No. of killed or paralyzed [25]: 13; Inhibition [4]: 14.7%; Inhibition [5]: 4%; Inhibition [6]: 30.3%; Inhibition [7]: 40.3% |
